Autophagy mod: autophagy modulators in MEF cells, primary screen, imaging, high-content, MEF GFP-LC3 | MEF GFP-LC3 puncta imaging; test concentration mostly 10 µM | calls only at 10 µM (by protocol) | 190,000 tested, 0.98% active | AID 463193, 2010;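 active means percentage of spot-positive cells more than 3 SD above its plate mean, without a fluorescence outlier flag or 80% toxicity; inconclusive means no clear call, values can overlap the other calls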;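 further: spot-positive cell cutoff set from DMSO-treated cells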
Arbovirus anti: antivirals against arbovirus infection, primary screen, cell-based, full library, 10K replicate subset; arbovirus infection cell-based antiviral screen; inhibition, % at 10 µM; 200,000 tested, 0.37% active; in the data active means inhibition above about 30%
b-catenin transl: modulators of beta-catenin nuclear translocation, primary screen, imaging, HeLa cells, immunofluorescence, high-content; nuclear translocation activity, % at 5 µM; 190,000 tested, 0.3% active; AID 1665, 2009;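 active means nuclear translocation activity above 50% at 5 µM, with a well cell count of 50 or more; inconclusive means wells under 50 cells across six images, flagged as toxic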;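 further: per-cell ratio of nuclear to cytoplasmic median beta-catenin stain intensity; plate controls were DMSO negative control for no effect and GSK-3 inhibitor IX positive control for full effect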
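System: Human HeLa cells, endogenous beta-catenin | Compound dosing: 5 µM primary, 0.02–20 µM confirmation | Timing: 24 h compound exposure at 37°C, 5% CO2 | Measured by: Fluorescence imaging of beta-catenin antibody stain plus DAPI | Read-out basis: % activation of per-cell nuclear versus cytoplasmic median beta-catenin signal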
MT stabilize HCS: microtubule stabilizers in HeLa cells, primary screen, imaging, high-content imaging. HeLa tubulin immunostaining HCS, 24 h; share of cells brighter than vehicle mean+2SD. % tubulin-high responders, % at 10 µM. 200,000 tested, 0.83% active. AID 2205, 2009;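 active means plate Z-score above 3 for both tubulin-high and condensed-nucleus cell shares, with cell loss under 80%, at 10 µM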;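 further: anti alpha tubulin signal scored within the nucleus-defined area of each cell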
ABCB1 inh: ABCB1 efflux pump inhibitors, primary screen, cell-based, multiplex, flow cytometry, ABCG2 counter-screen. ATP-dependent translocase ABCB1 (Homo sapiens), P08183. CCRF-Adr cells, JC-1 efflux. inhibition, % at 6.6 µM. 190,000 tested, 0.067% active. AID 1326, 2008; in the data active means inhibition above about 40%;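 further: 0% = vehicle and 100% = reference inhibitor; higher value means more JC-1 retained so stronger ABCB1 efflux block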
ABCG2 inh: ABCG2 efflux pump inhibitors, primary screen, multiplex with ABCB1, IgMXP3 cells, flow cytometry; 190,000 tested, 0.1% active; inhibition, % at 6.6 µM; Broad substrate specificity ATP-binding cassette transporter ABCG2 (Homo sapiens), Q9UNQ0; JC-1 efflux;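 active means inhibition above 80%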;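 further: 0% = DMSO and 100% = nicardipine control wells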
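material = IgMXP3 (ABCG2) plus far-red-tagged CCRF-Adr (ABCB1) cells | amount = 3 million cells/mL, equal mix of both lines | also added = JC-1 transporter substrate | dosing = one concentration, 6.6 µM final | schedule = 10 min at 25 °C | measured by = flow cytometric JC-1 green MFI at 530 nm | read-out basis = percent efflux inhibition, scaled nicardipine 100% to DMSO 0%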
* = called active by the depositor. Rows were chosen to be rich in hits. Some 2.1% of all compounds tested hit in one or more screens of this group.

Screening O=C(O)CCCN1C(=O)NC2NC(=O)NC21 (stereo not given) returned Autophagy mod active, Arbovirus anti 6, b-catenin transl -8, MT stabilize HCS 2, ABCB1 inh 2 and ABCG2 inh 10.
N#Cc1ccc(NC(=O)c2cc(=O)c3ccccc3o2)cc1 was read as Autophagy mod inactive, Arbovirus anti 6, b-catenin transl 0, MT stabilize HCS 5, ABCB1 inh 0 and ABCG2 inh 0.
Screening Clc1ccc(C2=C3CCCCn4c(-c5ccccc5)c[n+](c43)C2)cc1 returned Autophagy mod active, Arbovirus anti -20, MT stabilize HCS 3, ABCB1 inh 1 and ABCG2 inh 8.
Screening COc1ccc(NS(=O)(=O)c2cc(NC(=O)c3ccco3)ccc2N2CCCC2)cc1 returned Autophagy mod inactive, Arbovirus anti -6, b-catenin transl 2, MT stabilize HCS 15*, ABCB1 inh 0 and ABCG2 inh 0.
For COc1ccc(-c2[nH]n(-c3ccc([N+](=O)[O-])cc3)c(=O)c2C=NCc2ccccc2)cc1 the results were Autophagy mod active, Arbovirus anti -18, b-catenin transl 2, MT stabilize HCS 4, ABCB1 inh 1 and ABCG2 inh 1.
COc1ccc2c(c1)c1nc3ccccc3nc1n2Cc1ccc(OC)c(OC)c1 was read as Autophagy mod inactive, Arbovirus anti 33*, b-catenin transl -4, MT stabilize HCS 5, ABCB1 inh 5 and ABCG2 inh 6.
O=[N+]([O-])c1ccc(Cl)cc1Sc1nc2ccccc2o1 was read as Autophagy mod active, Arbovirus anti -20, b-catenin transl -1, MT stabilize HCS 3, ABCB1 inh 0 and ABCG2 inh -1.
CCOC(=O)C1CCCN(C(=O)c2cn(C)c3ccc(S(=O)(=O)N(C)C)cc3c2=O)C1 (stereo not given) was read as Autophagy mod active, Arbovirus anti 6, b-catenin transl -2, MT stabilize HCS 3, ABCB1 inh 0 and ABCG2 inh 2.
COc1cc(C2CC(=O)N(c3ccc(C)cc3)C(=O)C2)cc(OC)c1OC was read as b-catenin transl 75*.
COc1cc(C2Nc3cccc4cccc(c34)N2)ccc1OC(C)=O was read as Autophagy mod inactive, Arbovirus anti -1, b-catenin transl -3, MT stabilize HCS 5, ABCB1 inh 0 and ABCG2 inh -1.
For N#CC1=C(N)Oc2cc3c(cc2C1c1ccc(Cl)cc1)OCO3 (stereo not given) the results were Autophagy mod inactive, Arbovirus anti -40, b-catenin transl 2, MT stabilize HCS 6, ABCB1 inh 1 and ABCG2 inh 6.
`CCCCCCOC(=O)C(C#N)c1nc2ccccc2nc1N1CCOCC1` (stereo not given) gave Autophagy mod inactive, Arbovirus anti 2, b-catenin transl -2, MT stabilize HCS 3, ABCB1 inh 0 and ABCG2 inh 3.
For O=C1c2[nH]nc(-c3ccccc3O)c2C(c2cccc(Cl)c2)N1Cc1ccco1 (stereo not given) the results were Autophagy mod inactive, Arbovirus anti -48, b-catenin transl -6, MT stabilize HCS 17*, ABCB1 inh 0 and ABCG2 inh 1.
Clc1nnc(N/N=C/c2ccccc2)c2ccccc12 was read as Autophagy mod inactive, Arbovirus anti 6, MT stabilize HCS 2, ABCB1 inh 0 and ABCG2 inh 14.
For Clc1ccc(-c2nnc3sc(-c4ccc(Br)o4)nn23)c(Cl)c1 the results were Autophagy mod inactive, Arbovirus anti -4, b-catenin transl 3, MT stabilize HCS 2, ABCB1 inh 0 and ABCG2 inh 2.
Screening Clc1ccc(C[n+]2csc3ccccc32)cc1 returned Autophagy mod active, Arbovirus anti -7, MT stabilize HCS 6, ABCB1 inh 2 and ABCG2 inh 5.
For CCOc1ccc2cc(C#N)c(SCC(=O)NC(C)CC)nc2c1 (stereo not given) the results were Autophagy mod inactive, Arbovirus anti -19, b-catenin transl 28, MT stabilize HCS 44*, ABCB1 inh 1 and ABCG2 inh 5.
`CCc1ccc(CN(C)C(=O)CCc2nc3ccccc3n(-c3ccc(OC)cc3)c2=O)cc1` gave Autophagy mod inactive, Arbovirus anti 20, b-catenin transl -2, MT stabilize HCS 2, ABCB1 inh -1 and ABCG2 inh 4.
Screening COc1ccc(OC)c(NC(=O)CC2SC(=Nc3ccc(F)cc3)N(CCC3=CCCCC3)C2=O)c1 (stereo not given) returned Autophagy mod inactive, Arbovirus anti 5, b-catenin transl 0, MT stabilize HCS 4, ABCB1 inh 1 and ABCG2 inh 7.
`COc1ccc(-c2noc(-c3cccs3)n2)cc1OC` gave b-catenin transl 0.
Screening Oc1ccc(-c2csc(-c3c[nH]c4ccccc34)n2)c(O)c1 returned Autophagy mod inactive, Arbovirus anti -21, MT stabilize HCS 8, ABCB1 inh 0 and ABCG2 inh 0.
`COc1ccc2nc(NC(=O)CSc3ccccc3)sc2c1` gave Autophagy mod inactive, Arbovirus anti 12, MT stabilize HCS 3, ABCB1 inh -3 and ABCG2 inh -3.
Cc1cc(N=Cc2c(O)ccc3cc(Br)ccc23)no1 was read as Autophagy mod inactive, Arbovirus anti 55*, b-catenin transl -3, MT stabilize HCS 2, ABCB1 inh 0 and ABCG2 inh 4.
COc1ccc(NC2=C3CCCC=C3N(c3ccc(OC)cc3)C2=O)cc1 was read as Autophagy mod inactive, Arbovirus anti -13, MT stabilize HCS 2, ABCB1 inh -1 and ABCG2 inh 33.
For O=C(c1cn(-c2ccccc2)nc1-c1ccccc1)N1CCN(c2ccccn2)CC1 the results were Autophagy mod inactive, Arbovirus anti -13, b-catenin transl -4, MT stabilize HCS 36*, ABCB1 inh 25 and ABCG2 inh 9.
N#Cc1c(C(F)(F)F)cc(-c2cccs2)nc1SCc1cccnc1 was read as Autophagy mod inactive, Arbovirus anti -27, MT stabilize HCS 42*, ABCB1 inh 1 and ABCG2 inh 3.
CCN(CC)c1ccc2c(Cl)c(Br)c(=O)oc2c1 was read as Autophagy mod active, Arbovirus anti -45, MT stabilize HCS 16, ABCB1 inh 24 and ABCG2 inh 74.
For Clc1ccc(/C=N/c2c(-c3ccc(Cl)cc3)nc3n2CCS3)cc1 the results were Autophagy mod active, Arbovirus anti -16, b-catenin transl 1, MT stabilize HCS 4, ABCB1 inh 0 and ABCG2 inh -1.
